# APJ agonist: APJ receptor agonism | P35414 | CHO-K1 APJ PathHunter beta-arrestin, luminescence; 0% DMSO wells, 100% apelin | activation, % at 20 µM | 0.11% of 330,000 active | AID 2520;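 active means activation more than six SD over the plate average, tested at 20 µM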;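 further: 0% = DMSO alone and 100% = apelin-13 at 10 nM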
#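 Material: CHO-K1 APJ beta-arrestin complementation cell line; Input: cell density 1000 per well; Incubation: compound stimulation 90 min at 25 °C, detection 60 min; Signal: luminescence from split beta-galactosidase complementation, Galacton Star/Emerald II substrate; Controls: DMSO-only wells as negative, 10 nM Apelin-13 as positive control.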
# H9c2 TAG inh: reduces triacylglycerol accumulation in H9c2 cells. Nile Red lipid (TAG) fluorescence; cells loaded with 200 µM oleic acid. inhibition, % at 12.5 µM. 0.66% of 230,000 active;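 active means pattern-corrected inhibition of lipid staining of at least 50% with the nuclear-stain viability signal not falling by more than 50%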;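 further: 0% = DMSO wells and 100% = triacsin C control wells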
# CCR6 antagonist: CCR6 (human) receptor antagonism; P51684; CHO-K1 CCR6 PathHunter beta-arrestin, luminescence, CCL20-stimulated; inhibition, % at 20 µM; 0.49% of 340,000 active;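 active means compounds whose inhibition of the agonist-driven luminescence signal at 20 µM reaches about 50%, limit read from the data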;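 further: cells stimulated with CCL20 at 14 nM final; plate controls were DMSO with CCL20 for no effect and DMSO without agonist for full effect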
# APJ antagonist: antagonists of human APJ apelin receptor; P35414; inhibition, % at 20 µM; CHO-K1 APJ beta-arrestin complementation, luminescence; AID 2521; 0.32% of 330,000 active;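 active means inhibition above about 40% at 20 µM, limit read from the data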;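 further: cells challenged with 10 nM apelin-13 agonist together with compound; plate controls were apelin-13 plus DMSO wells for no effect and DMSO wells lacking apelin-13 for full effect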
# EBI2 block: antagonists of human EBI2 receptor | 0.81% of 360,000 active | inhibition, % at 5 µM | EBI2 beta-arrestin recruitment, luminescence, 7a,25-OHC stimulated | AID 651636; in the data active means inhibition above about 38%;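 further: enzyme fragment complementation signal reports receptor beta-arrestin coupling in cells; 0% = agonist plus DMSO wells and 100% = wells without agonist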
# Target sequence (P32249 whole entry, looked up, the tested form may be a part): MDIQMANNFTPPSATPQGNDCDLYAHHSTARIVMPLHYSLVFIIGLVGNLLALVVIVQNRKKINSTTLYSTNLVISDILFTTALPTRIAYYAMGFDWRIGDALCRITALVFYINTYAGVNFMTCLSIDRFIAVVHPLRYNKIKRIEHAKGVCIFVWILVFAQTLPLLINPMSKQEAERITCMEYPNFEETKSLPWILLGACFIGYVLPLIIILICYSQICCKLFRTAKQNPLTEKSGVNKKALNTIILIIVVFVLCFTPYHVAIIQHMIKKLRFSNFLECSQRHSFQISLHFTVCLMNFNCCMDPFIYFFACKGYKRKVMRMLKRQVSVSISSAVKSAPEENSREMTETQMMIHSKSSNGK
# CXCR6 block: blocks human CXCR6 beta-arrestin recruitment; O00574; CHO-K1 PathHunter CXCR6 beta-arrestin, luminescence; inhibition, % at 20 µM; 0.36% of 360,000 active; in the data active means inhibition above about 34%, passing the limit was not always enough;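 further: antagonist mode with CXCL16 agonist at 10 nM final; 0% = 10 nM CXCL16 with DMSO and 100% = unstimulated wells without agonist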
# CXCR6 confirm: confirmation of human CXCR6 receptor antagonists; CHO-K1 CXCR6 PathHunter beta-arrestin, luminescence; inhibition, % at 20 µM; shares compounds with CXCR6 block; 65% of 700 active;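 active means mean inhibition over four retests above 40%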;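 further: receptor stimulated with 10 nM CXCL16 agonist; beta-galactosidase fragment complementation upon beta-arrestin recruitment to receptor; plate controls were CXCL16 plus DMSO for no effect and DMSO without CXCL16 for full effect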
# An asterisk follows results filed as active; / = not tested or not shown. This is a sample that favours compounds with a hit; in the whole collection about 1.9% have one here.
SMILES,APJ agonist,H9c2 TAG inh,CCR6 antagonist,APJ antagonist,EBI2 block,CXCR6 block,CXCR6 confirm
CCN(CC(=O)NC(C)(C)C)Cc1nc2c(Br)cc(Br)cc2c(=O)[nH]1,-4.9,1.0,/,-12.0,7.3,53.5*,56.1*
NNC(=O)c1cccc(COc2ccc3c(c2)CCC3)c1,1.9,10.5,6.7,7.5,-2.8,49.3*,-2.4
CCN(CC(=O)NCc1ccc(Cl)cc1)C(=O)/C=C/c1ccc(Cl)c([N+](=O)[O-])c1,4.4,5.8,16.9,-23.0,21.1,11.1,/
CC(=O)Nc1cccc(OCC(O)Cn2c(C)nc3ccccc32)c1 (centres undefined),2.8,/,17.5,16.0,-4.3,40.5*,22.7
Cc1ccc2oc(=O)c3cnn(CC(=O)N4CCCCC4C)c3c2c1 (centres undefined),-2.9,-4.5,3.2,11.2,19.7,-2.5,/
CCCc1cc(=O)n2nc(N3CCC(C(=O)NCc4ccc(C)o4)CC3)sc2n1,-2.0,/,-5.1,-2.0,-5.3,1.9,/
CC(=O)O[C@]1(C(C)=O)CCC2C3C=C(C)C4=CC(=O)CC[C@]4(C)C3CC[C@@]21C (some centres undefined),-4.7,/,7.3,15.3,4.8,-8.3,/
COc1cccc2cc(C(=O)Nc3ccc(F)cc3)c(=Nc3ccc(C(=O)O)cc3)oc12,-1.2,-4.8,80.5*,6.9,1.4,48.9*,7.7
O=C(COc1ccc(F)cc1Cl)Nc1nc(-c2ccccn2)cs1,-3.0,12.3,/,7.9,-3.9,46.3*,37.8
COc1ccc(C(=O)/C=C/Sc2nc3ccccc3o2)cc1,3.1,93.2,61.8*,1.1,36.4,45.5*,44.6*
CCCC(=O)OCCNc1cc(Sc2nccn2C)c2nonc2c1[N+](=O)[O-],/,/,98.6*,/,49.3*,99.9*,105.2*
CC(=O)Nc1cccc(OCC(O)Cn2cnc3ccccc32)c1 (centres undefined),-1.9,/,-11.8,-7.2,-8.2,1.5,/
Cc1ccccc1-n1nc(C(=O)c2cccs2)cc(-c2nc3ccccc3[nH]2)c1=N,-6.7,3.5,16.9,14.2,15.9,17.3,/
COc1ccc(C(=O)N/N=C/c2cccc3cccnc23)cc1,-3.7,11.9,23.0,11.8,4.4,52.0*,60.5*
NC(=S)n1[nH]c(-c2ccc([N+](=O)[O-])cc2)c(N=Nc2ccc(Cl)cc2)c1=O,/,11.7,45.1,/,26.3,24.3,/
Clc1ccc(-c2nc3c4ccccc4ccn3c2Cc2ccccc2)cc1,/,6.1,/,/,10.9,44.0*,9.8
CCC(=O)OCCNc1cc(Sc2nc3ccccc3[nH]2)c2nonc2c1[N+](=O)[O-],/,/,117.0*,/,33.5,101.6*,106.3*
Cc1noc(C)c1NC(=O)Nc1cccc2c1O[C@H](CN(C)S(=O)(=O)c1cn(C)cn1)[C@@H](C)CN([C@H](C)CO)C2=O,0.6,1.8,11.2,-6.1,-2.2,45.0*,3.1
CCCc1ccc(OC(=O)c2cccs2)cc1,-3.7,/,5.0,10.6,-1.6,50.1*,-2.2
CC(NC(=O)CCC(=O)NCc1ccc(F)cc1)c1ccccc1 (centres undefined),-2.7,-17.7,17.8,-9.3,7.0,79.7*,-3.6
CC1CCc2c(sc3ncnc(SCC(=O)N(C)C4CCS(=O)(=O)C4)c23)C1 (centres undefined),-2.9,-30.3,2.1,5.3,9.9,-1.0,/
COC(=O)[C@H](Cc1ccccc1)NC(=O)Cn1ccc(NC(=O)OCc2ccccc2)nc1=O,-3.3,-11.1,-11.5,2.8,-3.2,4.4,/
CC(C)(C)NC(=O)C(c1c[nH]c2ccccc12)N(C(=O)Cn1nnc(-c2ccc(Cl)cc2)n1)c1ccccc1F (centres undefined),-0.5,15.0,12.4,-12.5,28.8,7.7,/
Nc1nc(N)c2c(ccc3c2ccn3Cc2cccc([N+](=O)[O-])c2)n1,/,/,/,/,-45.4,61.9*,68.3*
Fc1ccc(-c2nc3c4ccccc4ccn3c2Cc2ccccc2)cc1,/,-5.2,/,/,-8.7,5.3,/
COc1ccc(-n2c(Cc3cccn3C)nnc2SCC(=O)Nc2cccc(NC(C)=O)c2)cc1,-4.6,/,1.7,13.6,0.1,0.7,/
COc1ccc(C[C@H]2CN3C(=NC[C@H]3Cc3ccccc3)N2CCNC(=O)c2ccc(C)c(Br)c2)cc1,1.6,128.3,4.5,11.5,-12.0,-5.4,/
CCOc1ccc(C(=O)N/N=C/c2cccc3cccnc23)cc1,-2.6,7.9,/,24.9,1.6,56.4*,64.4*
O=C(O)c1ccsc1Cc1cccs1,/,1.6,/,/,-9.5,-2.2,/
Cc1ccc(OCC(=O)NNC(=S)NC(=O)C2CC2)c(C)c1,-10.2,30.9,/,9.3,7.9,45.0*,41.3*

# Screening results (PubChem)
